In ChEMBL document CHEMBL1806473, “Structure-based optimization of click-based histone deacetylase inhibitors” (Eur J Med Chem, 2011):

Legend:
[1] = biological target: Histone deacetylase; assay: Inhibition of HDAC in human HeLa cells using Ac-Arg-Gly-Lys(Ac)-AMC as fluorescent substrate after 20 mins by fluorescence assay; assay type: cell-based
[2] = tested on: K562; assay: Antiproliferative activity against human K562 cells by SRB assay; assay type: functional
Procedure, shortened: (§1)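 Tested in the NCI in vitro human tumor cell line screen, run by the National Cancer Institute. Each compound was given at five concentrations (100, 10, 1.0, 0.1 and 0.01 μM). GI50 is the drug concentration that reduces growth of treated cells to half that of control cells during drug incubation, judged from the SRB signal.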

[3] = tested on: MOLT-4; assay: Antiproliferative activity against human MOLT4 cells by SRB assay; assay type: functional; procedure, shortened: as §1
[4] = tested on: A549; assay: Antiproliferative activity against human A549 cells by SRB assay; assay type: functional; procedure, shortened: as §1
[5] = tested on: EKVX; assay: Antiproliferative activity against human EKVX cells by SRB assay; assay type: functional; procedure, shortened: as §1
[6] = tested on: HOP-62; assay: Antiproliferative activity against human HOP62 cells by SRB assay; assay type: functional; procedure, shortened: as §1
[7] = tested on: HOP-92; assay: Antiproliferative activity against human HOP92 cells by SRB assay; assay type: functional; procedure, shortened: as §1
[8] = tested on: NCI-H226; assay: Antiproliferative activity against human NCI-H226 cells by SRB assay; assay type: functional; procedure, shortened: as §1
[9] = tested on: NCI-H23; assay: Antiproliferative activity against human NCI-H23 cells by SRB assay; assay type: functional; procedure, shortened: as §1
[10] = tested on: NCI-H322M; assay: Antiproliferative activity against human NCI-H322M cells by SRB assay; assay type: functional; procedure, shortened: as §1
[11] = tested on: HCT-116; assay: Antiproliferative activity against human HCT116 cells by SRB assay; assay type: functional; procedure, shortened: as §1
[12] = tested on: HCT-15; assay: Antiproliferative activity against human HCT15 cells by SRB assay; assay type: functional; procedure, shortened: as §1
[13] = tested on: SW-620; assay: Antiproliferative activity against human SW620 cells by SRB assay; assay type: functional
Procedure, shortened: (§2)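 Cell growth was tested in the NIH in vitro disease-oriented human tumor cell line screen, which NCI ran for these compounds. Compounds were tested at five concentrations (100, 10, 1.0, 0.1 and 0.01 μM), and growth was read by SRB signal. GI50 is the drug concentration that reduces growth of treated cells to half that of control cells during drug incubation.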

[14] = tested on: SF-268; assay: Antiproliferative activity against human SF268 cells by SRB assay; assay type: functional; procedure, shortened: as §1
[15] = tested on: SF-295; assay: Antiproliferative activity against human SF295 cells by SRB assay; assay type: functional; procedure, shortened: as §1
[16] = tested on: SF-539; assay: Antiproliferative activity against human SF539 cells by SRB assay; assay type: functional; procedure, shortened: as §1
[17] = tested on: U-251; assay: Antiproliferative activity against human U251 cells by SRB assay; assay type: functional; procedure, shortened: as §2
[18] = tested on: MDA-MB-435; assay: Antiproliferative activity against human MDA-MB-435 cells by SRB assay; assay type: functional; procedure, shortened: as §1
[19] = tested on: SK-MEL-2; assay: Antiproliferative activity against human SK-MEL-2 cells by SRB assay; assay type: functional; procedure, shortened: as §1
[20] = tested on: SK-MEL-28; assay: Antiproliferative activity against human SK-MEL-28 cells by SRB assay; assay type: functional; procedure, shortened: as §1
[21] = tested on: SK-MEL-5; assay: Antiproliferative activity against human SK-MEL-5 cells by SRB assay; assay type: functional; procedure, shortened: as §1
[22] = tested on: OVCAR-8; assay: Antiproliferative activity against human OVCAR8 cells by SRB assay; assay type: functional; procedure, shortened: as §1
[23] = tested on: 786-0; assay: Antiproliferative activity against human 786-0 cells by SRB assay; assay type: functional; procedure, shortened: as §1
[24] = tested on: ACHN; assay: Antiproliferative activity against human ACHN cells by SRB assay; assay type: functional; procedure, shortened: as §1
[25] = tested on: CAKI-1; assay: Antiproliferative activity against human Caki1 cells by SRB assay; assay type: functional; procedure, shortened: as §1
[26] = tested on: RXF 393; assay: Antiproliferative activity against human RXF393 cells by SRB assay; assay type: functional; procedure, shortened: as §1
[27] = tested on: SN12C; assay: Antiproliferative activity against human SN12C cells by SRB assay; assay type: functional; procedure, shortened: as §1
[28] = tested on: DU-145; assay: Antiproliferative activity against human DU145 cells by SRB assay; assay type: functional; procedure, shortened: as §1
[29] = tested on: BT-549; assay: Antiproliferative activity against human BT549 cells by SRB assay; assay type: functional; procedure, shortened: as §1
[30] = tested on: CCRF-CEM; assay: Cytotoxicity against human CCRF-CEM cells; assay type: cell-based
[31] = tested on: K562; assay: Cytotoxicity against human K562 cells; assay type: cell-based
[32] = tested on: A549; assay: Cytotoxicity against human A549 cells; assay type: cell-based
Procedure, shortened: (§3)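 Tested in the NCI in vitro disease-oriented human tumour cell line screen, with screening performed by NCI. Growth was read by SRB signal over the drug incubation period at five concentrations: 100, 10, 1.0, 0.1 and 0.01 μM. GI50 is the concentration that reduces growth of treated cells to half that of control cells.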

[33] = tested on: HOP-62; assay: Cytotoxicity against human HOP62 cells; assay type: cell-based; procedure, shortened: as §3
[34] = tested on: HOP-92; assay: Cytotoxicity against human HOP92 cells; assay type: cell-based
[35] = tested on: NCI-H226; assay: Cytotoxicity against human NCI-H226 cells; assay type: cell-based
[36] = tested on: NCI-H23; assay: Cytotoxicity against human NCI-H23 cells; assay type: cell-based
[37] = tested on: NCI-H460; assay: Cytotoxicity against human NCI-H460 cells; assay type: cell-based
[38] = tested on: NCI-H522; assay: Cytotoxicity against human NCI-H522 cells; assay type: cell-based; procedure, shortened: as §3
[39] = tested on: HT-29; assay: Cytotoxicity against human HT-29 cells; assay type: cell-based; procedure, shortened: as §3
[40] = tested on: SW-620; assay: Cytotoxicity against human SW620 cells; assay type: cell-based
Procedure, shortened: (§4)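 Screened by NCI in its in vitro disease-oriented human tumour cell line panel. Compounds tested at five concentrations (100, 10, 1.0, 0.1 and 0.01 μM). Growth read by sulforhodamine B (SRB) signal. GI50 is the concentration reducing growth of treated cells to half that of control cells during the drug incubation.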

[41] = tested on: SF-268; assay: Cytotoxicity against human SF268 cells; assay type: cell-based; procedure, shortened: as §3
[42] = tested on: SNB-19; assay: Cytotoxicity against human SNB19 cells; assay type: cell-based; procedure, shortened: as §4
[43] = tested on: SNB-75; assay: Cytotoxicity against human SNB75 cells; assay type: cell-based; procedure, shortened: as §4
[44] = tested on: U-251; assay: Cytotoxicity against human U251 cells; assay type: cell-based; procedure, shortened: as §4
[45] = tested on: LOX IMVI; assay: Cytotoxicity against human LOXIMVI cells; assay type: cell-based
[46] = tested on: MDA-MB-435; assay: Cytotoxicity against human MDA-MB-435 cells; assay type: cell-based
[47] = tested on: SK-MEL-2; assay: Cytotoxicity against human SK-MEL-2 cells; assay type: cell-based; procedure, shortened: as §3
[48] = tested on: SK-MEL-5; assay: Cytotoxicity against human SK-MEL-5 cells; assay type: cell-based
[49] = tested on: UACC-62; assay: Cytotoxicity against human UACC62 cells; assay type: cell-based; procedure, shortened: as §4
[50] = tested on: IGROV-1; assay: Cytotoxicity against human IGROV1 cells; assay type: cell-based
[51] = tested on: OVCAR-3; assay: Cytotoxicity against human OVCAR3 cells; assay type: cell-based; procedure, shortened: as §3
[52] = tested on: OVCAR-8; assay: Cytotoxicity against human OVCAR8 cells; assay type: cell-based
[53] = tested on: A498; assay: Cytotoxicity against human A498 cells; assay type: cell-based
[54] = tested on: ACHN; assay: Cytotoxicity against human ACHN cells; assay type: cell-based
[55] = tested on: RXF 393; assay: Cytotoxicity against human RXF393 cells; assay type: cell-based; procedure, shortened: as §3
[56] = tested on: SN12C; assay: Cytotoxicity against human SN12C cells; assay type: cell-based; procedure, shortened: as §4
[57] = tested on: DU-145; assay: Cytotoxicity against human DU145 cells; assay type: cell-based; procedure, shortened: as §3
[58] = tested on: MCF7; assay: Cytotoxicity against human MCF7 cells; assay type: cell-based
[59] = tested on: MDA-MB-231; assay: Cytotoxicity against human MDA-MB-231 cells; assay type: functional; procedure, shortened: as §3
[60] = tested on: BT-549; assay: Cytotoxicity against human BT549 cells; assay type: cell-based

CC(C)C(/C=C/c1ccccc1)n1cc(/C=C/C(=O)NO)nn1 (stereo not given)
IC50 [1]: 22 nM | GI50 [2]: 705 nM | GI50 [3]: 427 nM | GI50 [4]: 1330 nM | GI50 [5]: 1810 nM | GI50 [6]: 1240 nM | GI50 [7]: 1730 nM | GI50 [8]: 2380 nM | GI50 [9]: 1640 nM | GI50 [10]: 1360 nM | GI50 [11]: 316 nM | GI50 [12]: 2900 nM | GI50 [13]: 649 nM | GI50 [14]: 1870 nM | GI50 [15]: 1470 nM | GI50 [16]: 1190 nM | GI50 [17]: 1130 nM | GI50 [18]: 719 nM | GI50 [19]: 1520 nM | GI50 [20]: 1590 nM | GI50 [21]: 730 nM | GI50 [22]: 816 nM | GI50 [23]: 1590 nM | GI50 [24]: 1210 nM | GI50 [25]: 487 nM | GI50 [26]: 1190 nM | GI50 [27]: 1860 nM | GI50 [28]: 1090 nM | GI50 [29]: 3280 nM | LC50 [30]: > 100000 nM | LC50 [31]: > 100000 nM | LC50 [32]: 88700 nM | LC50 [33]: 23400 nM | LC50 [34]: 22100 nM | LC50 [35]: 40100 nM | LC50 [36]: 12600 nM | LC50 [37]: 42900 nM | LC50 [38]: 8480 nM | LC50 [39]: > 100000 nM | LC50 [40]: 9220 nM | LC50 [41]: 29700 nM | LC50 [42]: 66600 nM | LC50 [43]: 38300 nM | LC50 [44]: 5660 nM | LC50 [45]: 5470 nM | LC50 [46]: 31600 nM | LC50 [47]: > 100000 nM | LC50 [48]: 5170 nM | LC50 [49]: 6610 nM | LC50 [50]: 31600 nM | LC50 [51]: 22100 nM | LC50 [52]: > 100000 nM | LC50 [53]: 8630 nM | LC50 [54]: 71100 nM | LC50 [55]: 7680 nM | LC50 [56]: > 100000 nM | LC50 [57]: > 100000 nM | LC50 [58]: > 100000 nM | LC50 [59]: 73400 nM | LC50 [60]: > 100000 nM
